{"source": "ChEMBL document CHEMBL1145495", "about": "“Polyamine effects on antibiotic susceptibility in bacteria” (2007)", "key": {"Pseudomonas aeruginosa [1]": {"test_system": "Pseudomonas aeruginosa", "experiment": "Antibacterial activity against Pseudomonas aeruginosa T6268 after 14 to 16 hrs by broth dilution method", "type": "functional"}, "Pseudomonas aeruginosa [2]": {"test_system": "Pseudomonas aeruginosa", "experiment": "Antibacterial activity against Pseudomonas aeruginosa M38100A after 14 to 16 hrs by broth dilution method", "type": "functional"}, "Escherichia coli [3]": {"test_system": "Escherichia coli", "experiment": "Antibacterial activity against Escherichia coli N43 acrA mutant assessed as inhibition of AcrAB efflux pump after 14 to 16 hrs by broth dilution method", "type": "functional", "procedure,_shortened": "(§1)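 CLSI broth dilution in cation-adjusted Mueller-Hinton broth with serial twofold dilutions, with or without spermine or spermidine added. Overnight cultures were diluted in saline to OD600 0.1–0.12, and about 10^5 CFU were inoculated. Incubation was 14–16 h at 37°C. MIC was confirmed in three independent experiments. E. coli acrA mutants were tested with 1 mM spermine; P. aeruginosa isolates with 1 mM spermine or 20 mM spermidine.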"}, "Pseudomonas aeruginosa [4]": {"test_system": "Pseudomonas aeruginosa", "experiment": "Antibacterial activity against streptomycin-resistant Pseudomonas aeruginosa DK100 after 14 to 16 hrs by broth dilution method", "type": "functional", "procedure,_shortened": "as §1"}, "Staphylococcus aureus [5]": {"test_system": "Staphylococcus aureus", "experiment": "Antibacterial activity against Staphylococcus aureus N315 after 14 to 16 hrs by broth dilution method", "type": "functional", "procedure,_shortened": "as §1"}, "Pseudomonas aeruginosa [6]": {"test_system": "Pseudomonas aeruginosa", "experiment": "Antibacterial activity against Pseudomonas aeruginosa H4563 after 14 to 16 hrs by broth dilution method", "type": "functional"}, "Staphylococcus aureus [7]": {"test_system": "Staphylococcus aureus", "experiment": "Antibacterial activity against Staphylococcus aureus ATCC 3556 after 14 to 16 hrs by broth dilution method", "type": "functional"}, "Pseudomonas aeruginosa [8]": {"test_system": "Pseudomonas aeruginosa", "experiment": "Antibacterial activity against Pseudomonas aeruginosa T2095 after 14 to 16 hrs by broth dilution method", "type": "functional"}, "Escherichia coli [9]": {"test_system": "Escherichia coli", "experiment": "Antibacterial activity against Escherichia coli N818 delta acrA mutant assessed as inhibition of AcrAB efflux pump after 14 to 16 hrs by broth dilution method", "type": "functional", "procedure,_shortened": "as §1"}, "Salmonella typhimurium": {"test_system": "Salmonella typhimurium", "experiment": "Antibacterial activity against Salmonella enterica serovar Typhimurium LT2 after 14 to 16 hrs by broth dilution method", "type": "functional, Salmonella enterica subsp. enterica serovar Typhimurium"}, "Pseudomonas aeruginosa [10]": {"test_system": "Pseudomonas aeruginosa", "experiment": "Antibacterial activity against Pseudomonas aeruginosa M37310 after 14 to 16 hrs by broth dilution method", "type": "functional"}, "Staphylococcus aureus [11]": {"test_system": "Staphylococcus aureus", "experiment": "Antibacterial activity against Staphylococcus aureus Mu50 after 14 to 16 hrs by broth dilution method", "type": "functional"}, "Escherichia coli [12]": {"test_system": "Escherichia coli", "experiment": "Antibacterial activity against Escherichia coli C921-61 after 14 to 16 hrs by broth dilution method", "type": "functional"}, "Escherichia coli [13]": {"test_system": "Escherichia coli", "experiment": "Antibacterial activity against Escherichia coli K10 after 14 to 16 hrs by broth dilution method", "type": "functional"}, "Pseudomonas aeruginosa [14]": {"test_system": "Pseudomonas aeruginosa", "experiment": "Antibacterial activity against Pseudomonas aeruginosa F4980 after 14 to 16 hrs by broth dilution method", "type": "functional", "procedure,_shortened": "as §1"}, "Pseudomonas aeruginosa [15]": {"test_system": "Pseudomonas aeruginosa", "experiment": "Antibacterial activity against Pseudomonas aeruginosa F66336 after 14 to 16 hrs by broth dilution method", "type": "functional"}, "Pseudomonas aeruginosa [16]": {"test_system": "Pseudomonas aeruginosa", "experiment": "Antibacterial activity against Pseudomonas aeruginosa DK101 containing pAU48 expressing oprD after 14 to 16 hrs by broth dilution method", "type": "functional"}, "Pseudomonas aeruginosa [17]": {"test_system": "Pseudomonas aeruginosa", "experiment": "Antibacterial activity against Pseudomonas aeruginosa PAO1 assessed as inhibition of bacterial population at 64 ug/ml after 48 hrs", "type": "functional, organism-based", "procedure,_shortened": "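Population analysis: overnight 37°C cultures adjusted to 1 x 10^8 to 5 x 10^8 CFU/ml, diluted, 100 µl spread on LB plates with twofold serial dilutions of antibiotic with or without 1 mM spermine, plus LB alone; colonies counted after 48 h at 37°C; triplicate experiments.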"}, "Escherichia coli [18]": {"test_system": "Escherichia coli", "experiment": "Antibacterial activity against Escherichia coli K12 after 14 to 16 hrs by broth dilution method", "type": "functional"}, "Pseudomonas aeruginosa [19]": {"test_system": "Pseudomonas aeruginosa", "experiment": "Antibacterial activity against streptomycin and gentamycin-resistant Pseudomonas aeruginosa DK101 containing oprD mutant after 14 to 16 hrs by broth dilution method", "type": "functional", "procedure,_shortened": "as §1"}, "Pseudomonas aeruginosa [20]": {"test_system": "Pseudomonas aeruginosa", "experiment": "Antibacterial activity against Pseudomonas aeruginosa T5177 after 14 to 16 hrs by broth dilution method", "type": "functional", "procedure,_shortened": "as §1"}, "Pseudomonas aeruginosa [21]": {"test_system": "Pseudomonas aeruginosa", "experiment": "Antibacterial activity against Pseudomonas aeruginosa M38100B after 14 to 16 hrs by broth dilution method", "type": "functional"}, "Escherichia coli [22]": {"test_system": "Escherichia coli", "experiment": "Antibacterial activity against Escherichia coli W4573 assessed as inhibition of AcrAB efflux pump after 14 to 16 hrs by broth dilution method", "type": "functional"}, "Pseudomonas aeruginosa [23]": {"test_system": "Pseudomonas aeruginosa", "experiment": "Antibacterial activity against Pseudomonas aeruginosa PAO1 after 14 to 16 hrs by broth dilution method", "type": "functional"}, "Pseudomonas aeruginosa [24]": {"test_system": "Pseudomonas aeruginosa", "experiment": "Antibacterial activity against Pseudomonas aeruginosa M22152 after 14 to 16 hrs by broth dilution method", "type": "functional", "procedure,_shortened": "as §1"}, "Pseudomonas aeruginosa [25]": {"test_system": "Pseudomonas aeruginosa", "experiment": "Antibacterial activity against Pseudomonas aeruginosa T15464 after 14 to 16 hrs by broth dilution method", "type": "functional", "procedure,_shortened": "as §1"}, "Staphylococcus aureus [26]": {"test_system": "Staphylococcus aureus", "experiment": "Antibacterial activity against Staphylococcus aureus Mu50 at 20 ug/ml after 12 hrs by time kill assay", "type": "functional, organism-based", "procedure,_shortened": "(§2)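 Time-kill: overnight MH broth cultures were diluted in saline to OD600 0.08–0.12, and 1 x 10^5 to 5 x 10^5 CFU went into 1 ml MH broth with or without antibiotic and/or 1 mM spermine. Static incubation at 37°C. Timed 100 µl aliquots were plated on LB neat or after 10-fold dilutions, and colonies counted after 18–24 h at 37°C.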"}, "Staphylococcus aureus [27]": {"test_system": "Staphylococcus aureus", "experiment": "Antibacterial activity against Staphylococcus aureus Mu50 assessed as inhibition of bacterial population at 128 ug/ml after 48 hrs", "type": "functional, organism-based"}, "Staphylococcus aureus [28]": {"test_system": "Staphylococcus aureus", "experiment": "Antibacterial activity against Staphylococcus aureus N315 at 20 ug/ml after 12 hrs by time kill assay", "type": "functional, organism-based", "procedure,_shortened": "as §2"}, "Staphylococcus aureus [29]": {"test_system": "Staphylococcus aureus", "experiment": "Antibacterial activity against Staphylococcus aureus Mu50 assessed as inhibition of bacterial population at greater than 512 ug/ml after 48 hrs", "type": "functional, organism-based"}}, "note": "The source made the active and inactive calls. No cut-off for these calls is given here."}
{"smiles": "CC1(C)S[C@@H]2[C@H](NC(=O)C(C(=O)O)c3ccccc3)C(=O)N2[C@H]1C(=O)O", "note": "(stereo partly specified) [CARBENICILLIN]", "values": [{"measurement": "MIC", "setting": "Pseudomonas aeruginosa [1]", "result": 16, "unit": "µg/mL"}, {"measurement": "MIC", "setting": "Pseudomonas aeruginosa [2]", "result": 16, "unit": "µg/mL"}, {"measurement": "MIC", "setting": "Escherichia coli [3]", "result": 4, "unit": "µg/mL"}, {"measurement": "MIC", "setting": "Pseudomonas aeruginosa [4]", "result": 64, "unit": "µg/mL"}, {"measurement": "MIC", "setting": "Staphylococcus aureus [5]", "result": 32, "unit": "µg/mL"}, {"measurement": "MIC", "setting": "Pseudomonas aeruginosa [6]", "result": "> 1020", "unit": "µg/mL"}, {"measurement": "MIC", "setting": "Staphylococcus aureus [7]", "result": 1, "unit": "µg/mL"}, {"measurement": "MIC", "setting": "Pseudomonas aeruginosa [8]", "result": 256, "unit": "µg/mL"}, {"measurement": "MIC", "setting": "Escherichia coli [9]", "result": 2, "unit": "µg/mL"}, {"measurement": "MIC", "setting": "Salmonella typhimurium", "result": 8, "unit": "µg/mL"}, {"measurement": "MIC", "setting": "Pseudomonas aeruginosa [10]", "result": 1020, "unit": "µg/mL"}, {"measurement": "MIC", "setting": "Staphylococcus aureus [11]", "result": "≥ 512", "unit": "µg/mL"}, {"measurement": "MIC", "setting": "Escherichia coli [12]", "result": 16, "unit": "µg/mL"}, {"measurement": "MIC", "setting": "Escherichia coli [13]", "result": 32, "unit": "µg/mL"}, {"measurement": "MIC", "setting": "Pseudomonas aeruginosa [14]", "result": 256, "unit": "µg/mL"}, {"measurement": "MIC", "setting": "Pseudomonas aeruginosa [15]", "result": 256, "unit": "µg/mL"}, {"measurement": "MIC", "setting": "Pseudomonas aeruginosa [16]", "result": 64, "unit": "µg/mL"}, {"measurement": "Activity", "setting": "Pseudomonas aeruginosa [17]", "result": "Active"}, {"measurement": "MIC", "setting": "Escherichia coli [18]", "result": 16, "unit": "µg/mL"}, {"measurement": "MIC", "setting": "Pseudomonas aeruginosa [19]", "result": 64, "unit": "µg/mL"}, {"measurement": "MIC", "setting": "Pseudomonas aeruginosa [20]", "result": "> 1020", "unit": "µg/mL"}, {"measurement": "MIC", "setting": "Pseudomonas aeruginosa [21]", "result": 1020, "unit": "µg/mL"}, {"measurement": "MIC", "setting": "Escherichia coli [22]", "result": 16, "unit": "µg/mL"}, {"measurement": "MIC", "setting": "Pseudomonas aeruginosa [23]", "result": 64, "unit": "µg/mL"}, {"measurement": "MIC", "setting": "Pseudomonas aeruginosa [24]", "result": "> 1020", "unit": "µg/mL"}, {"measurement": "MIC", "setting": "Pseudomonas aeruginosa [25]", "result": "> 1020", "unit": "µg/mL"}]}
{"smiles": "Cc1onc(-c2ccccc2)c1C(=O)N[C@@H]1C(=O)N2[C@@H]1SC(C)(C)[C@@H]2C(=O)O", "note": "[OXACILLIN]", "values": [{"measurement": "Activity", "setting": "Staphylococcus aureus [26]", "result": "inactive"}, {"measurement": "MIC", "setting": "Staphylococcus aureus [5]", "result": 16, "unit": "µg/mL"}, {"measurement": "Activity", "setting": "Staphylococcus aureus [27]", "result": "inactive"}, {"measurement": "MIC", "setting": "Staphylococcus aureus [7]", "result": 0.12, "unit": "µg/mL"}, {"measurement": "MIC", "setting": "Salmonella typhimurium", "result": 256, "unit": "µg/mL"}, {"measurement": "MIC", "setting": "Staphylococcus aureus [11]", "result": 512, "unit": "µg/mL"}, {"measurement": "MIC", "setting": "Escherichia coli [12]", "result": 512, "unit": "µg/mL"}, {"measurement": "Activity", "setting": "Staphylococcus aureus [28]", "result": "inactive"}, {"measurement": "MIC", "setting": "Escherichia coli [18]", "result": 512, "unit": "µg/mL"}, {"measurement": "Activity", "setting": "Staphylococcus aureus [29]", "result": "Active"}]}
